This is an account of results in ChEMBL document CHEMBL1932971, “Synthesis of uriedo and thiouriedo derivatives of peptide conjugated heterocycles - A new class of promising antimicrobials” (2012).

In brackets after ≈: the same amount, converted by molar mass. Peptide text beside a SMILES is read from it. * marks the point of attachment. Piperazinyl(4-(2,3-Cl2Ph)) = Clc1cccc(N2CCN(*)CC2)c1Cl; Thiocarbamoyl(N-4-ClPh) = S=C(Nc1ccc(Cl)cc1)*; X1 = Fc1ccc2c(C3CCN(*)CC3)noc2c1; OcHex = C1CCC(O*)CC1

Holding throughout (format): functional
Assay [1] concerns Aspergillus flavus. Description: Ratio of bavistin MIC to compound MIC for Aspergillus flavus after 72 hrs by microdilution method. (Dilution methods test growth across graded concentrations, often in twofold steps.)
In a further assay the test system is Escherichia coli. Description: Antibacterial activity against Escherichia coli at 30 ug/ml after 24 hrs by agar well diffusion method. The conditions noted are these: read-out: DIZ. The procedure, abridged: (§1)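 Agar well diffusion. Inocula were grown in nutrient broth at 37 °C for 24 h, then subcultured in nutrient broth at room temperature. Compounds were made as a 1 mg/mL DMSO stock and diluted to 30 µg/mL final. Nutrient agar plates were spread-inoculated and 6 mm wells each got 0.1 mL. Controls were amoxicillin (reference) and DMSO (negative). Incubation was 24 h at 37 °C. Inhibition zone was measured in mm as the mean of three determinations.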
Background: In agar diffusion tests the substance spreads into inoculated agar from a disc or well.

In assay [2] the test system is Fusarium oxysporum. Briefly: Antifungal activity against Fusarium oxysporum after 72 hrs by microdilution method.
The subject of assay [3] is Aspergillus flavus. Description: Antifungal activity against Aspergillus flavus after 72 hrs by microdilution method.
Assay [4] has as its system Aspergillus niger. Description: Antifungal activity against Aspergillus niger at 30 ug/ml after 72 hrs by agar well diffusion method. The conditions noted are these: read-out: DIZ. The procedure, abridged: (§2)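 Fungal well diffusion. Inocula were subcultured in nutrient broth for one day, then spread on solidified medium. Compounds were made as a 1 mg/mL DMSO stock and diluted to 30 µg/mL final. Each 6 mm well got 0.1 mL. Controls were bavistin (reference) and DMSO (negative). Plates stood for 3 days at room temperature. Inhibition zone was measured in mm as the mean of three determinations.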

Another assay has as its system Staphylococcus aureus. Description: Antibacterial activity against coagulase-positive Staphylococcus aureus at 30 ug/ml after 24 hrs by agar well diffusion method. The conditions noted are these: read-out: DIZ. The gist of the method: as §1
Assay [5] relates to Fusarium oxysporum. Briefly: Ratio of bavistin MIC to compound MIC for Fusarium oxysporum after 72 hrs by microdilution method.
In assay [6] the test system is Aspergillus niger. Description: Antifungal activity against Aspergillus niger after 72 hrs by microdilution method.
The subject of assay [7] is Fusarium oxysporum. Description: Antifungal activity against Fusarium oxysporum at 30 ug/ml after 72 hrs by agar well diffusion method. The conditions noted are these: read-out: DIZ. The procedure, abridged:
as §2

In assay [8] the test system is Aspergillus niger. Description: Ratio of bavistin MIC to compound MIC for Aspergillus niger after 72 hrs by microdilution method.
For a further assay, the system named is Klebsiella pneumoniae. Description: Antibacterial activity against Klebsiella pneumoniae at 30 ug/ml after 24 hrs by agar well diffusion method. The conditions noted are these: read-out: DIZ. The gist of the method: as §1
The test system of assay [9] is Aspergillus flavus. Briefly: Antifungal activity against Aspergillus flavus at 30 ug/ml after 72 hrs by agar well diffusion method. To be noted: read-out: DIZ. The gist of the method: as §2
For the next assay, the system named is Xanthomonas oryzae. Description: Antibacterial activity against Xanthomonas oryzae at 30 ug/ml after 24 hrs by agar well diffusion method. The conditions noted are these: read-out: DIZ.

By MIC is commonly meant the lowest concentration found to suppress growth. A lower MIC goes with inhibition by little substance.

For the compound `CC(C)[C@H](NC(=O)CNC(=O)[C@@H]1CCCN1C(=O)[C@H](Cc1ccccc1)NC(=O)CNC(=O)[C@H](CCC(=O)OC1CCCCC1)NC(=O)CNC(=S)Nc1ccc(Cl)cc1)C(=O)NCC(=O)N[C@H](C(=O)N1CCC[C@H]1C(=O)NCC(=O)N[C@H](C(=O)NCC(=O)N[C@@H](Cc1ccccc1)C(=O)N1CCC[C@H]1C(=O)NCC(=O)N[C@@H](Cc1ccccc1)C(=O)NCC(=O)N[C@@H](Cc1ccccc1)C(=O)N1CCC[C@H]1C(=O)NCC(=O)N[C@H](C(=O)NCC(=O)N[C@H](C(=O)N1CCC[C@H]1C(=O)NCC(=O)N[C@H](C(=O)NCC(=O)N[C@@H](Cc1ccccc1)C(=O)N1CCC[C@H]1C(=O)N1CCN(c2cccc(Cl)c2Cl)CC1)C(C)C)C(C)C)C(C)C)C(C)C)C(C)C` ({Thiocarbamoyl(N-4-ClPh)}-GE(OcHex)GFPGVGVPGVGFPGFGFPGVGVPGVGFP-{Piperazinyl(4-(2,3-Cl2Ph))}), the Ratio with Aspergillus flavus [1], with Fusarium oxysporum [5] and with Aspergillus niger [8] was 10 each time. The zone of inhibition at 30 µg/mL in the assay with Escherichia coli is 19 mm; with Aspergillus niger [4] it was 44 mm; with Staphylococcus aureus, 16 mm; with Fusarium oxysporum [7], 40 mm; in the assay on Klebsiella pneumoniae, 18 mm; in the assay with Aspergillus flavus [9], 39 mm. For the same compound, the zone of inhibition at 30 µg/mL in the assay with Xanthomonas oryzae was found to be 16 mm. In addition, the MIC in the assay on Fusarium oxysporum [2] is 3 µg/mL (≈ 0.935 µM); with Aspergillus flavus [3], 2.5 µg/mL (≈ 0.779 µM); in the assay with Aspergillus niger [6] it was 2.5 µg/mL (≈ 0.779 µM).
In the case of `CC(C)[C@H](NC(=O)CNC(=O)[C@@H]1CCCN1C(=O)[C@H](Cc1ccccc1)NC(=O)CNC(=O)[C@H](CCC(=O)OC1CCCCC1)NC(=O)CNC(=S)Nc1ccc(Cl)cc1)C(=O)NCC(=O)N[C@H](C(=O)N1CCC[C@H]1C(=O)NCC(=O)N[C@H](C(=O)NCC(=O)N[C@H](C(=O)N1CCC[C@H]1C(=O)NCC(=O)N[C@H](C(=O)NCC(=O)N[C@H](C(=O)N1CCC[C@H]1C(=O)NCC(=O)N[C@@H](Cc1ccccc1)C(=O)NCC(=O)N[C@@H](Cc1ccccc1)C(=O)N1CCC[C@H]1C(=O)NCC(=O)N[C@@H](Cc1ccccc1)C(=O)NCC(=O)N[C@@H](Cc1ccccc1)C(=O)N1CCC[C@H]1C(=O)N1CCC(c2noc3cc(F)ccc23)CC1)C(C)C)C(C)C)C(C)C)C(C)C)C(C)C` ({Thiocarbamoyl(N-4-ClPh)}-GE(OcHex)GFPGVGVPGVGVPGVGVPGFGFPGFGFP-X1), the Ratio in the assay on Aspergillus flavus [1], in the assay with Fusarium oxysporum [5] and in the assay with Aspergillus niger [8] was 10 each time. For the same compound, the zone of inhibition at 30 µg/mL stood at 21 mm with Escherichia coli; 45 mm with Aspergillus niger [4]; 17 mm in the assay on Staphylococcus aureus; 41 mm with Fusarium oxysporum [7]; 19 mm with Klebsiella pneumoniae; 40 mm in the assay on Aspergillus flavus [9]. Further, the zone of inhibition at 30 µg/mL with Xanthomonas oryzae came to 17 mm. Moreover, the results for the MIC against Fusarium oxysporum [2], with Aspergillus flavus [3] and in the assay on Aspergillus niger [6] were 2.5 µg/mL (≈ 0.781 µM), 1.75 µg/mL (≈ 0.547 µM) and 1.75 µg/mL (≈ 0.547 µM), respectively.
